According to ChEMBL document CHEMBL1127630, “New dual inhibitors of neutral endopeptidase and angiotensin-converting enzyme: rational design, bioavailability, and pharmacological responses in experimental hypertension” (J Med Chem, 1994):

Assays:
[1] = target: T1, Angiotensin-converting enzyme (Mus musculus, UniProt P09470); assay: Inhibitory potency against angiotensin converting enzyme by displacement of [3H]trandolaprilate binding in mouse lung
T1 sequence (P09470 whole entry): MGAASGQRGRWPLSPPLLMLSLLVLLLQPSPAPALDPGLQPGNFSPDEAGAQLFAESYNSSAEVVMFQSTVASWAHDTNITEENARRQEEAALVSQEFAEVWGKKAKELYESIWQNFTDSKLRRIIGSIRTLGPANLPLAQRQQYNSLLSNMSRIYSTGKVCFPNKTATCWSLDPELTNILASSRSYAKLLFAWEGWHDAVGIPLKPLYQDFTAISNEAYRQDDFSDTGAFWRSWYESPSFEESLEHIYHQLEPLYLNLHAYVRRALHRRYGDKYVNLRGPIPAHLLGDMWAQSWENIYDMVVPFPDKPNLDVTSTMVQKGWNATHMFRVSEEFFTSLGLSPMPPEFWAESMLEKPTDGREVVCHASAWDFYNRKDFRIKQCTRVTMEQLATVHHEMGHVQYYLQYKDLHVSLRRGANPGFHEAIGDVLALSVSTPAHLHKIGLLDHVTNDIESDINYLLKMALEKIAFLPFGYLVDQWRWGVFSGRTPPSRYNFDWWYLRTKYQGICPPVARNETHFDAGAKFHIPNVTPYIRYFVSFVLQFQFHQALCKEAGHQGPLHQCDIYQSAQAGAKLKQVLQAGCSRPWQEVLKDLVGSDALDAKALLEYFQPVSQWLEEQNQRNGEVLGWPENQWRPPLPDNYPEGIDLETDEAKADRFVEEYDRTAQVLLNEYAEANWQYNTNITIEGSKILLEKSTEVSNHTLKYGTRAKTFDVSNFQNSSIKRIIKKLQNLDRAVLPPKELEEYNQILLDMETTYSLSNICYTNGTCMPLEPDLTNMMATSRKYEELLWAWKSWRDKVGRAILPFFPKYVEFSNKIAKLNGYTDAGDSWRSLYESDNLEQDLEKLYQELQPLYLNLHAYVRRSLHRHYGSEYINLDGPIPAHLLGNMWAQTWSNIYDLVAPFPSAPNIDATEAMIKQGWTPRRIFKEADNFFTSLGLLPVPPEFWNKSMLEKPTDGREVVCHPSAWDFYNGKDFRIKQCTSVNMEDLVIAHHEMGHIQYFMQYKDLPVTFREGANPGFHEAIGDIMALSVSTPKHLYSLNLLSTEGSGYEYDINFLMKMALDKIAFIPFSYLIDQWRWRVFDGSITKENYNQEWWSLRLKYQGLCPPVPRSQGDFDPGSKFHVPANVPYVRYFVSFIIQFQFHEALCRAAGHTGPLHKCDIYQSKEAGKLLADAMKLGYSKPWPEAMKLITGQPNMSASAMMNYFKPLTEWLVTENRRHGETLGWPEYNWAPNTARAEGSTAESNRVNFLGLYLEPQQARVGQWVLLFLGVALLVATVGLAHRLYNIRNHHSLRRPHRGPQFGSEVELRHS

[2] = target: T2, Angiotensin-converting enzyme (Mus musculus) (UniProt P09470); assay: Inhibition of lung Angiotensin Converting Enzyme (ACE) in mouse at a dose of 2.6*10e-5 mol/kg after 20 min oral administration
T2 sequence (whole entry): T1 sequence (P09470 whole entry)
Summary of the method: (§1)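 Prescreen in mice: single oral dose of 2.6 X 10-5 mol/kg of prodrug (thioacetyl and benzyl ester protected, tested as stereoisomer mixtures). Inhibition of binding of a tritiated ACE probe to lung measured 20 and 60 min after dosing. Mean ± SEM of three experiments, three mice each.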

[3] = target: T2, Angiotensin-converting enzyme (Mus musculus); assay: In vivo inhibition of lung Angiotensin Converting Enzyme (ACE) in mouse at a dose of 2.6*10e-5 mol/kg after 60 min oral administration; assay type: functional, organism-based; summary of the method: as §1
[4] = target: T2, Angiotensin-converting enzyme (Mus musculus); assay: In vivo inhibition of lung ACE was observed at 120 min after oral administration of the compound; assay type: functional, organism-based; set-up: concentration or dose not given beside the values
Mus musculus = assay: In vivo inhibition of lung ACE was observed at 60 min after oral administration; assay type: functional; set-up: concentration or dose not given beside the values
[5] = target: T3, Neprilysin (Mus musculus) (UniProt Q61391); assay: Inhibition of Neutral Endopeptidase activity was measured by using the displacement of [3H]-HACBOGly from mouse kidney after 1 hr oral administration; set-up: scale not given: the % may be the effect or the level left
T3 sequence (whole entry): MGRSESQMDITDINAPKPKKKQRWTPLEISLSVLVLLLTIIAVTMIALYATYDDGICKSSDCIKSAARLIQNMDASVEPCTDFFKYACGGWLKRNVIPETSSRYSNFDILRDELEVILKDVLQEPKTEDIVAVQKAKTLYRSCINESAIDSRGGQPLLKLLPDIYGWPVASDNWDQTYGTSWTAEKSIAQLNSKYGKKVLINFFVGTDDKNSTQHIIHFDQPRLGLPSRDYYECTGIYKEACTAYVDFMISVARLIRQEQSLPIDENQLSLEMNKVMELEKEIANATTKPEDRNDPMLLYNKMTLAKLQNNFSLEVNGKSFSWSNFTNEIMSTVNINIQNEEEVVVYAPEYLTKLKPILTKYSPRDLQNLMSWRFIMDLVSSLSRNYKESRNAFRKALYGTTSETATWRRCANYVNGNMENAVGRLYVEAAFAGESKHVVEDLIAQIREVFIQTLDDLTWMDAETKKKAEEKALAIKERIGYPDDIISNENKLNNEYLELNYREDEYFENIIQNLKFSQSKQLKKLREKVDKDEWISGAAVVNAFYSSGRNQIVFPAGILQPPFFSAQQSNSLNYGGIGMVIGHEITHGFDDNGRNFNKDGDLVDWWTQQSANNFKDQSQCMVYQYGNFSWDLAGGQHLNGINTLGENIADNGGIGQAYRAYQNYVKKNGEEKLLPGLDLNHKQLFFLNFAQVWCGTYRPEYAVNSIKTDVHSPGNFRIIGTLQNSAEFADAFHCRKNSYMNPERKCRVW
Summary of the method: (§2)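 Mice dosed orally at 2.6 X 10-6 mol/kg in 10% ethanol/10% cremophor/80% water. [3H]HACBOGly (1 uCi) injected iv at intervals after dosing. Kidneys taken 15 min later, homogenized in 50 mM Tris-HCl pH 7.4 at 4 °C and filtered, radioactivity counted. Inhibition expressed as percent displacement versus control. Nonspecific binding defined with coinjected retrothiorphan (10.000 eq).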

[6] = target: T3, Neprilysin (Mus musculus); assay: Inhibition of Neutral Endopeptidase activity was measured by using the displacement of [3H]HACBOGly from mouse kidney after 2 hr oral administration; set-up: scale not given: the % may be the effect or the level left; summary of the method: as §2
[7] = target: T2, Angiotensin-converting enzyme (Mus musculus); assay: In vivo inhibition of lung ACE was observed at 30 min after oral administration of the compound; assay type: organism-based; set-up: concentration or dose not given beside the values
[8] = target: T3, Neprilysin (Mus musculus); assay: Inhibition of Neutral Endopeptidase activity was measured by using the displacement of [3H]HACBOGly from mouse kidney after 4 hr oral administration; set-up: scale not given: the % may be the effect or the level left; summary of the method: as §2
[9] = target: T2, Angiotensin-converting enzyme (Mus musculus); assay: In vivo inhibition of lung ACE was observed at 240 min after oral administration of the compound; assay type: functional, organism-based; set-up: concentration or dose not given beside the values
[10] = target: T3, Neprilysin (Mus musculus); assay: Inhibition of Neutral Endopeptidase activity was measured by using the displacement of [3H]HACBOGly from mouse kidney after 8 hr oral administration; set-up: scale not given: the % may be the effect or the level left; summary of the method: as §2
[11] = target: T3, Neprilysin (Mus musculus); assay: Inhibition of Neutral Endopeptidase activity was measured by using the displacement of [3H]HACBOGly from mouse kidney after 16h oral administration; set-up: scale not given: the % may be the effect or the level left; summary of the method: as §2

With `O=C(NC(Cc1ccc(O)cc1)C(=O)O)C(CS)Cc1ccccc1` (centres undefined) the IC50 [1] was 25 nM.
Work on `C[C@H](NC(=O)[C@H](CS)[C@@H](C)c1ccccc1)C(=O)O` (stereo in doubt; 44d) yielded a Ki [1] of 95 nM.
For `Cc1ccccc1C(C)C(CS)C(=O)NC(Cc1ccc(O)cc1)C(=O)O` (centres undefined), the IC50 [1] was 210 nM.
In the case of `CC(c1ccc(O)cc1)C(CS)C(=O)NC(Cc1ccc(O)cc1)C(=O)O` (centres undefined), the IC50 [1] is reported as 7.9 nM.
Work on `CC(=O)Oc1ccc(C[C@H](NC(=O)C(CSC(C)=O)C(C)c2ccc(F)cc2)C(=O)OCc2ccccc2)cc1` (some centres undefined) yielded an inhibition [2] of 36% and an inhibition [3] of 11%.
Work on `CCC(NC(=O)C(CS)C(C)c1ccccc1)C(=O)O` (centres undefined) yielded an IC50 [1] of 5.4 nM.
`CCC[C@H](NC(=O)C(CSC(=O)c1ccccc1)C(C)c1ccccc1)C(=O)O` (some centres undefined) showed a Control [4] of 49%, a Control (Mus musculus) of 52% and a Control [5] of 70%. For the same compound, the Control [6] was 55%, the Control [7] was 69% and the Control [8] was 46%. For the same compound, the Control [9] was 41%.
`CC(NC(=O)C(CS)C(C)c1ccc2c(c1)OCO2)C(=O)O` (centres undefined) gave an IC50 [1] of 9.5 nM.
Work on `CC(=O)SCC(C(=O)N[C@@H](C)C(=O)OCc1ccccc1)C(C)c1ccc(F)c(F)c1` (some centres undefined) yielded an inhibition [2] of 35% and an inhibition [3] of 22%.
`CC(c1ccccc1)C(CSC(=O)C12CC3CC(CC(C3)C1)C2)C(=O)N[C@@H](C)C(=O)O` (some centres undefined) gave a Control [4] of 36%, a Control (Mus musculus) of 39% and a Control [7] of 40%. For the same compound, the Control [9] was 35%.
`CC(=O)Oc1ccc(C[C@H](NC(=O)C(CSC(C)=O)C(C)c2ccc(F)c(F)c2)C(=O)OCc2ccccc2)cc1` (some centres undefined) showed an inhibition [2] of 24% and an inhibition [3] of 19%.
For `CC(c1ccc(F)c(F)c1)C(CS)C(=O)NC(Cc1ccc(O)cc1)C(=O)O` (centres undefined), the IC50 [1] was 4.5 nM.
`COc1ccc(C(C)C(CS)C(=O)NC(Cc2ccc(O)cc2)C(=O)O)cc1` (centres undefined) gave an IC50 [1] of 3.6 nM.
`CC(NC(=O)C(CS)C(C)c1ccc(F)cc1)C(=O)O` (centres undefined) gave an IC50 [1] of 10 nM.
`CC(c1ccccc1)C(CSC(=O)c1ccccc1)C(=O)N[C@@H](C)C(=O)O` (some centres undefined) gave a Control [4] of 44%, a Control [10] of 93% and a Control [11] of 12%. It also gave a Control (Mus musculus) of 66%, a Control [5] of 100% and a Control [6] of 100%. The Control [7] was 75%, the Control [8] was 100% and the Control [9] was 32%.
Work on `CC(c1ccccc1)C(CS)C(=O)NC(COCc1ccccc1)C(=O)O` (centres undefined) yielded an IC50 [1] of 43 nM.
Compound `CCCC(NC(=O)C(CS)C(C)c1ccccc1)C(=O)O` (centres undefined) has an IC50 [1] of 4 nM.
`C[C@H](NC(=O)[C@H](CS)[C@@H](C)c1ccccc1)C(=O)O` (stereo in doubt; 44a) was tested, and the Ki [1] was 80 nM.
Work on `CC(c1ccccc1)C(CSC(=O)C12CC3CC(CC(C3)C1)C2)C(=O)N[C@@H](C)C(=O)OCc1ccccc1` (some centres undefined) yielded a Control [4] of 42%, a Control (Mus musculus) of 34% and a Control [7] of 41%. It also gave a Control [9] of 16%.
Work on `CC(=O)Oc1ccc(C[C@H](NC(=O)C(CSC(C)=O)C(C)c2ccccc2)C(=O)OCc2ccccc2)cc1` (some centres undefined) yielded an inhibition [2] of 25% and an inhibition [3] of 28%.
`CC(=O)SCC(C(=O)N[C@@H](C)C(=O)O)C(C)c1ccccc1` (some centres undefined) was tested, and the Control [4] was 18%, the Control (Mus musculus) was 29% and the Control [7] was 31%. It also gave a Control [9] of 16%.
For `CC(c1ccc(F)cc1)C(CS)C(=O)NC(Cc1ccc(O)cc1)C(=O)O` (centres undefined), the IC50 [1] was 6.9 nM.
